ChEMBL document CHEMBL1268810, “'Click' assembly of selective inhibitors for MAO-A” (Bioorg Med Chem Lett, 2010)

Key:
[1] = target: T1, Amine oxidase [flavin-containing] B (Homo sapiens, UniProt P27338); test: Inhibition of MAOB by spectrofluorimetry
T1 sequence (P27338 whole entry): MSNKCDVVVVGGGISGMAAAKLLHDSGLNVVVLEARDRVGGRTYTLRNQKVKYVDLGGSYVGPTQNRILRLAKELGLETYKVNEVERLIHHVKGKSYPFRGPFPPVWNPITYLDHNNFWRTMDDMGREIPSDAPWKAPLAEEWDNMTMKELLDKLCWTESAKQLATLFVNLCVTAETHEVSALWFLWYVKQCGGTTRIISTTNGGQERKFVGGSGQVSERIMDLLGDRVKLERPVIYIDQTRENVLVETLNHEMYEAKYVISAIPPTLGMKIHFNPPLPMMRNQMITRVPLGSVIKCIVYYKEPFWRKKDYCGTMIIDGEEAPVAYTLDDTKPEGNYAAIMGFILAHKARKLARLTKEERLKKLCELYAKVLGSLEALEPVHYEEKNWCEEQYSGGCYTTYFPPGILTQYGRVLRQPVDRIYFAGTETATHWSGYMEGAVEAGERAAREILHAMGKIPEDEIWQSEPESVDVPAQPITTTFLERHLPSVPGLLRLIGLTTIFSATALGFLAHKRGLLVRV

[2] = target: T2, Amine oxidase [flavin-containing] A (Homo sapiens, UniProt P21397); test: Inhibition of MAOA by spectrofluorimetry
T2 sequence (P21397 whole entry): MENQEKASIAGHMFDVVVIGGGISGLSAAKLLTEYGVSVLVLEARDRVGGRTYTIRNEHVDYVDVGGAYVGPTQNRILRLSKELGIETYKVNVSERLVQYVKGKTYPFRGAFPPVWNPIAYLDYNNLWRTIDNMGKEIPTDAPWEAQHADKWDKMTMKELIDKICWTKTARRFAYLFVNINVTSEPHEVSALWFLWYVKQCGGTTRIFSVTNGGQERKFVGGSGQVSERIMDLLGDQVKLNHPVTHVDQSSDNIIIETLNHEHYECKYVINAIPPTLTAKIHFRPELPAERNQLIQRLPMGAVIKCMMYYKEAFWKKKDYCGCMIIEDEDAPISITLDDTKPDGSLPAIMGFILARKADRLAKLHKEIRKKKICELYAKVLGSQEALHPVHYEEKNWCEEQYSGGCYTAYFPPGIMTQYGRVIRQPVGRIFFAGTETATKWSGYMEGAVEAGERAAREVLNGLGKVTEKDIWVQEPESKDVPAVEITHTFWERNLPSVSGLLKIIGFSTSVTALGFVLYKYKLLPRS
In short: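 Fluorescence-based microplate assay for MAO-A and MAO-B inhibition, following the group's earlier reported method. Click reaction mixtures, made with CuSO4 and sodium ascorbate in t-BuOH/H2O (1:1) over 24 h, were diluted into 96-well plates from 0 to 100 μM. Fluorescence was read at λex 360 nm and λem 460 nm.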

[3] = Selectivity ratio, ratio of IC50 for MAOB to IC50 for MAOA

Which results are given for `NCc1cn(-c2cccc(C(=O)O)c2)nn1`?
IC50 [1]: 62.1 µM; IC50 [2]: 50.7 µM; Ratio IC50 [3]: 0.95

What does the source list for `NCc1cn(-c2ccncc2)nn1`?
IC50 [1]: 116 µM; IC50 [2]: 0.83 µM; Ratio IC50 [3]: 140

For `NCc1cn(-c2ccccc2)nn1`, which IC50 [1] is on record?
The IC50 was 511 µM.

What about the IC50 [2] of the same compound?
Its IC50 is 0.97 µM.

And the Ratio IC50 [3]?
Its Ratio IC50 is 526.

Which results are given for `NCc1cn(-c2ccc(C(=O)O)cc2)nn1`?
IC50 [1]: 56.9 µM; IC50 [2]: 19.6 µM; Ratio IC50 [3]: 2.89
